Laboratory results published in PMC3726261 (Cancer, 2012).

Legend:
[1] = Pharmacokinetics: plasma R-150033 by LC-MS/MS after oral efatutazone; assay type: in vivo, human
Method in brief: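 Adults with advanced solid malignancies took oral doses twice daily in 21-day cycles, in cohorts of 3 to 6 at 0.10–1.15 mg. Plasma was sampled at baseline and 0.5, 1, 2, 3, 4, 6 and 8–10 h after the first dose on day 1 of cycles 1 and 2. Active metabolite R-150033 was measured by validated LC-MS/MS. AUC, Cmax and Tmax were derived; accumulation was AUC0-tau/AUC0–12, and steady state was judged from trough levels.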

adiponectin = assay: Plasma adiponectin; assay type: in vivo, human
Method in brief: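 Blood was drawn at baseline (before cycle 1) and every 3 weeks thereafter from patients with advanced solid malignancies given oral drug twice daily at 0.10–1.15 mg in 21-day cycles. Plasma adiponectin was quantified by solid-phase quantitative sandwich enzyme immunoassay. A population pharmacokinetic/adiponectin model using data from every patient defined the dose–response relation and predicted the increase relative to pretreatment.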

[2] = system: metastatic or advanced solid malignancy; assay: Tumor response; assay type: in vivo, human
cancer cell growth = settings: inhibition of cancer cell growth; cited from earlier work
[3] = system: human pancreatic and anaplastic thyroid tumor-cell cultures; settings: cited from earlier work
[4] = system: human colorectal tumor xeno-grafts; settings: human colorectal tumor xeno-grafts in nude rodents; cited from earlier work
[5] = in vivo; cited from earlier work
[6] = Patient 0020, Myxoid liposarcoma, 0.75 mg

## Cc1cc(Oc2ccc3nc(COc4ccc(CC5SC(=O)NC5=O)cc4)n(C)c3c2)cc(C)c1N (stereo not shown) [Efatutazone]
[1]; 0.10 to 1.15 mg twice daily, single and multiple doses
  Dose proportionality of exposure (AUC and Cmax): approximately dose proportional
[1]; based on trough plasma concentrations, twice daily
  Time to steady-state levels: by week 1 of cycle 2
adiponectin; after 4 weeks of treatment at all dose levels
  Change in adiponectin levels: increased
adiponectin; at optimal dose, population-based pharmacokinetic/adiponectin modeling
  Predicted increase in adiponectin expression levels relative to pretreatment: > 90%
[2]; 0.10 mg cohort (n = 6)
  No. of patients with stable disease or partial response: 3
  Treatment duration in patients with SD/PR, Maximum: 294 days
  Treatment duration in patients with SD/PR, Median: 67.0 days
  Treatment duration in patients with SD/PR, Minimum: 66 days
[2]; 0.15 mg cohort (n = 3)
  No. of patients with stable disease or partial response: 2
  Treatment duration in patients with SD/PR, Maximum: 178 days
  Treatment duration in patients with SD/PR, Median: 176.0 days
  Treatment duration in patients with SD/PR, Minimum: 173 days
[2]; 0.25 mg cohort (n = 4)
  No. of patients with stable disease or partial response: 0
[2]; 0.35 mg cohort (n = 3)
  No. of patients with stable disease or partial response: 1
  Treatment duration in patients with SD/PR, Maximum: 84 days
  Treatment duration in patients with SD/PR, Median: 84.0 days
  Treatment duration in patients with SD/PR, Minimum: 84 days
[2]; 0.50 mg cohort (n = 6)
  No. of patients with stable disease or partial response: 3
  Treatment duration in patients with SD/PR, Maximum: 336 days
  Treatment duration in patients with SD/PR, Median: 126.0 days
  Treatment duration in patients with SD/PR, Minimum: 74 days
[2]; 0.75 mg cohort (n = 3)
  No. of patients with stable disease or partial response: 1
  Treatment duration in patients with SD/PR, Maximum: 690 days
  Treatment duration in patients with SD/PR, Median: 690.0 days
  Treatment duration in patients with SD/PR, Minimum: 690 days
[2]; 1.15 mg cohort (n = 3)
  No. of patients with stable disease or partial response: 1
  Treatment duration in patients with SD/PR, Maximum: 84 days
  Treatment duration in patients with SD/PR, Median: 84.0 days
  Treatment duration in patients with SD/PR, Minimum: 84 days
[2]; 10 of 27 evaluable patients
  Patients with stable disease lasting ≥60 days: 37%
[2]; 27 evaluable patients
  Number of sustained partial responses: 1
[2]; Overall (N = 27)
  No. of patients with stable disease or partial response: 11
  Treatment duration in patients with SD/PR, Maximum: 690 days
  Treatment duration in patients with SD/PR, Median: 126.0 days
  Treatment duration in patients with SD/PR, Minimum: 66 days
[2]; Patient 0001, Thymoma, 0.10 mg, stable disease
  Treatment Duration: 67 days
[2]; Patient 0002, Carcinoma of unknown origin, 0.10 mg, stable disease
  Treatment Duration: 66 days
[2]; Patient 0005, Cancer of the peritoneum, 0.10 mg, stable disease
  Treatment Duration: 294 days
[2]; Patient 0007, Colorectal carcinoma, 0.15 mg, stable disease
  Treatment Duration: 173 days
[2]; Patient 0015, Carcinoma of unknown origin, 0.35 mg, stable disease
  Treatment Duration: 84 days
[2]; Patient 0017, Colorectal carcinoma, 0.50 mg, stable disease
  Treatment Duration: 126 days
[2]; Patient 0018, Colorectal carcinoma, 0.50 mg, stable disease
  Treatment Duration: 74 days
[2]; Patient 20, metastatic myxoid liposarcoma
  Time on therapy of patient with sustained partial response: 690 days
[2]; Patient 20, metastatic myxoid liposarcoma, June 2009
  Nadir reduction in tumor size: approximately 49%
[2]; [6]
  Best response (RECIST): partial response
  Treatment Duration: 690 days
[2]; Patient 20, November 2008
  Fluorodeoxyglucose uptake (PET/CT): no fluorodeoxyglucose uptake in the remaining tumors
[2]; Patient 0022, Cancer of the appendix, 1.15 mg, stable disease
  Treatment Duration: 84 days
[2]; Patient 0024, Carcinoma of unknown origin, 0.50 mg, stable disease
  Treatment Duration: 336 days
[2]; Patient 2001, Leiomyosarcoma, 0.15 mg, stable disease
  Treatment Duration: 178 days
[2]; in vivo
  Median overall survival: 283 days
  Median time to disease progression: 51 days
  Median treatment duration for patients with SD or PR: 126 days
Cancer cell growth
  Potency relative to rosiglitazone: at least 50 ×
  Potency relative to troglitazone: ≥ 500 ×
[3]
  Proliferation of tumor-cell cultures: inhibits proliferation
[4]
  Growth of tumor xenografts: inhibits
[5]
  Tolerability of single dose: well tolerated
